pIC50: −log10 of the molar value.
Assays:
[1] = test system: HCT-116; assay: Antiproliferative activity against human HCT116 cells after 96 hrs by MTT assay; format: functional, cell-based; conditions: HCT-116, 96 h
[2] = target: Histone deacetylase 4 (Homo sapiens, UniProt P56524); assay: Inhibition of recombinant human full length HDAC4 expressed in baculovirus infected Sf9 insect cells using Ac-peptide as substrate preincubated for 15 mins followed by substrate addition and measured after 1 hr
Outline: (§1)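 Recombinant HDAC isoforms mixed with serially diluted compound in assay buffer for 15 min at room temperature. Ac-peptide substrate then added and incubated 1 h at room temperature. Signal read on a plate reader; IC50 by curve fitting.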

[3] = Mutagenicity in Salmonella typhimurium TA1535 at 5 to 500 ug/plate in absence of s9 mix by Ames test; format: toxicity; conditions: salmonella enterica subsp. enterica serovar typhimurium
Outline: (§2)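 Plate incorporation method at 5, 50 and 500 μg/plate, with and without S9 activation. At least three plates per dose, incubated 72 h at 37 °C, revertants counted. Mean revertants compared with vehicle and positive controls.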

[4] = test system: DU-145; assay: Antiproliferative activity against human DU145 cells after 96 hrs by MTT assay; format: functional, cell-based; conditions: DU-145, 96 h
[5] = test system: Huh-7; assay: Antiproliferative activity against human HuH7 cells after 96 hrs by MTT assay; format: functional, cell-based; conditions: Huh-7, 96 h
[6] = test system: U-87 MG; assay: Antiproliferative activity against human U87 cells after 96 hrs by MTT assay; format: functional, cell-based, U-87MG ATCC
[7] = Drug concentration in human HCT116 cells assessed per million cells at 25 uM after 1 hr by LC/MS/MS analysis; format: ADME, cell-based; conditions: hct-116, 1 h
Outline: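 HCT116 cells seeded overnight, exposed 1 h to 25 μM compound in 4 wells, washed three times with PBS; one well trypsinized for cell count, three scraped, sonicated, acetonitrile-extracted, LC/MS/MS; nmol per million cells = concentration × total volume / cell number.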

[8] = test system: MDA-MB-453; assay: Antiproliferative activity against human MDA-MB-453 cells after 96 hrs by MTT assay; format: functional, cell-based; conditions: MDA-MB-453, 96 h
[9] = test system: HCT-116; assay: Induction of cell cycle arrest in human HCT116 cells assessed as accumulation at G1 phase at 100 to 500 nM after 24 hrs by propidium iodide/RNase staining-based FACS analysis; format: functional
Outline: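 HCT116 cells cultured overnight in 6-well plates, exposed to compound at various concentrations for 24 h; FxCycle PI/RNase staining and flow cytometry for cell cycle phase distribution.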

[10] = test system: HCT-116; assay: Induction of apoptosis in human HCT116 cells assessed as late apoptotic cells at 20 nM after 48 hrs by Annexin V-FITC/propidium iodide staining-based flow cytometric analysis (reference value: 3.87%); format: functional
[11] = test system: K562; assay: Antiproliferative activity against human K562 cells after 96 hrs by MTT assay; format: functional, cell-based; conditions: K562, 96 h
[12] = AUC (0 to t) in ICR mouse at 30 mg/kg, po measured after 0.083 to 24 hrs by LC/MS/MS analysis; format: ADME, organism-based; set-up: time upper 24 hr, dose 30 mg/kg, time lower 0.083 hr, route oral; conditions: in vivo
Outline: (§3)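 ICR mice; iv 3 mg/kg in 10% DMSO/saline (3 mice/group), blood at 0.033, 0.083, 0.25, 0.5, 1, 2, 4, 8, 12, 24 h; po 30 mg/kg as 0.5% cmc/0.3% Tween 80 suspension (5 mice/group), blood at 0.083–24 h. Plasma extracted with acetonitrile, LC/MS/MS; parameters by noncompartmental analysis.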

[13] = Toxicity in po dosed ICR mouse assessed as maximum tolerated dose; format: organism-based; conditions: in vivo
Outline: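 Male ICR mice, 6−8 weeks old, given one dose; vehicle 0.5% cmc with Tween 80 for oral dosing, saline for intraperitoneal dosing. Clinical signs observed and body weights recorded for 7 consecutive days after dosing to set the maximum tolerated dose.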

[14] = Tmax in ICR mouse at 30 mg/kg, po measured after 0.083 to 24 hrs by LC/MS/MS analysis; format: ADME, organism-based; conditions: in vivo
Outline: (§4)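 Male-unspecified ICR mice, 3 per group iv (3 mg/kg in 10% DMSO/saline) and 5 per group po (30 mg/kg in 0.5% cmc/0.3% Tween 80). Blood sampled 0.033 (iv) or 0.083 (po) to 24 h. Plasma extracted with acetonitrile, analysed by LC/MS/MS; noncompartmental analysis.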

[15] = test system: HCT-8; assay: Antiproliferative activity against human HCT8 cells after 96 hrs by MTT assay; format: functional, cell-based; conditions: HCT-8, 96 h
[16] = AUC (0 to infinity) in ICR mouse at 30 mg/kg, po measured after 0.083 to 24 hrs by LC/MS/MS analysis; format: ADME, organism-based; set-up: dose 30 mg/kg, time infinity, route oral; conditions: in vivo; outline: as §3
[17] = Oral bioavailability in ICR mouse at 30 mg/kg measured after 0.083 to 24 hrs by LC/MS/MS analysis; format: ADME, organism-based; conditions: in vivo; outline: as §4
[18] = test system: MCF7; assay: Antiproliferative activity against human MCF7 cells after 96 hrs by MTT assay; format: functional, cell-based; conditions: MCF7, 96 h
[19] = target: Voltage-gated inwardly rectifying potassium channel KCNH2 (Homo sapiens, UniProt Q12809); assay: Inhibition of human ERG stably expressed in CHO cells by whole cell patch clamp method; format: cell-based
Outline: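 CHO cells stably expressing hERG, grown in F-12 (Ham)/GlutaMAX with 10% FBS, penicillin G, blasticidin S and hygromycin B. Expression induced with 1 μg/mL doxycycline, cells cultured 24 h, then recorded by whole-cell patch clamp.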

[20] = Clearance in ICR mouse at 3 mg/kg, iv measured after 0.033 to 24 hrs by LC/MS/MS analysis; format: ADME, organism-based; conditions: in vivo; outline: as §3
[21] = test system: HCT-116; assay: Induction of apoptosis in human HCT116 cells after 48 hrs by Annexin V-FITC/propidium iodide staining-based flow cytometric analysis; format: functional, cell-based
[22] = target: Phosphatidylinositol 4,5-bisphosphate 3-kinase catalytic subunit gamma isoform (Homo sapiens, UniProt P48736); assay: Inhibition of recombinant human His-tagged PIK3CG expressed in baculovirus expression system using PIP2 as substrate incubated for 1 hr by ADP-glo assay
Outline: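 Recombinant PI3Kβ, -γ or -δ, serially diluted compound, PIP2 substrate and ATP combined in kinase buffer. Incubated 1 h at room temperature in the dark, then stopped with ADP-Glo reagent. Luminescence read after kinase detection reagent; IC50 by curve fitting.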

[23] = Mutagenicity in Salmonella typhimurium TA97 at 5 to 500 ug/plate in absence of s9 mix by Ames test; format: toxicity; conditions: salmonella enterica subsp. enterica serovar typhimurium; outline: as §2
[24] = target: Histone deacetylase 11 (Homo sapiens, UniProt Q96DB2); assay: Inhibition of recombinant human full length HDAC11 expressed in baculovirus infected Sf9 insect cells using Ac-peptide as substrate preincubated for 15 mins followed by substrate addition and measured after 1 hr; outline: as §1
[25] = test system: HCT-116; assay: Induction of apoptosis in human HCT116 cells assessed as late apoptotic cells at 500 nM after 48 hrs by Annexin V-FITC/propidium iodide staining-based flow cytometric analysis (reference value: 3.87%); format: functional
[26] = test system: Bel-7402; assay: Antiproliferative activity against human Bel7402 cells after 96 hrs by MTT assay; format: functional, cell-based; conditions: Bel-7402, 96 h
[27] = test system: HCT-116; assay: Induction of apoptosis in human HCT116 cells assessed as live cells at 500 nM after 48 hrs by Annexin V-FITC/propidium iodide staining-based flow cytometric analysis (reference value: 89.6%); format: functional
[28] = test system: HCT-116; assay: Induction of apoptosis in human HCT116 cells assessed as live cells at 100 nM after 48 hrs by Annexin V-FITC/propidium iodide staining-based flow cytometric analysis (reference value: 89.6%); format: functional

Chain of Voltage-gated inwardly rectifying potassium channel KCNH2 (Q12809 whole entry): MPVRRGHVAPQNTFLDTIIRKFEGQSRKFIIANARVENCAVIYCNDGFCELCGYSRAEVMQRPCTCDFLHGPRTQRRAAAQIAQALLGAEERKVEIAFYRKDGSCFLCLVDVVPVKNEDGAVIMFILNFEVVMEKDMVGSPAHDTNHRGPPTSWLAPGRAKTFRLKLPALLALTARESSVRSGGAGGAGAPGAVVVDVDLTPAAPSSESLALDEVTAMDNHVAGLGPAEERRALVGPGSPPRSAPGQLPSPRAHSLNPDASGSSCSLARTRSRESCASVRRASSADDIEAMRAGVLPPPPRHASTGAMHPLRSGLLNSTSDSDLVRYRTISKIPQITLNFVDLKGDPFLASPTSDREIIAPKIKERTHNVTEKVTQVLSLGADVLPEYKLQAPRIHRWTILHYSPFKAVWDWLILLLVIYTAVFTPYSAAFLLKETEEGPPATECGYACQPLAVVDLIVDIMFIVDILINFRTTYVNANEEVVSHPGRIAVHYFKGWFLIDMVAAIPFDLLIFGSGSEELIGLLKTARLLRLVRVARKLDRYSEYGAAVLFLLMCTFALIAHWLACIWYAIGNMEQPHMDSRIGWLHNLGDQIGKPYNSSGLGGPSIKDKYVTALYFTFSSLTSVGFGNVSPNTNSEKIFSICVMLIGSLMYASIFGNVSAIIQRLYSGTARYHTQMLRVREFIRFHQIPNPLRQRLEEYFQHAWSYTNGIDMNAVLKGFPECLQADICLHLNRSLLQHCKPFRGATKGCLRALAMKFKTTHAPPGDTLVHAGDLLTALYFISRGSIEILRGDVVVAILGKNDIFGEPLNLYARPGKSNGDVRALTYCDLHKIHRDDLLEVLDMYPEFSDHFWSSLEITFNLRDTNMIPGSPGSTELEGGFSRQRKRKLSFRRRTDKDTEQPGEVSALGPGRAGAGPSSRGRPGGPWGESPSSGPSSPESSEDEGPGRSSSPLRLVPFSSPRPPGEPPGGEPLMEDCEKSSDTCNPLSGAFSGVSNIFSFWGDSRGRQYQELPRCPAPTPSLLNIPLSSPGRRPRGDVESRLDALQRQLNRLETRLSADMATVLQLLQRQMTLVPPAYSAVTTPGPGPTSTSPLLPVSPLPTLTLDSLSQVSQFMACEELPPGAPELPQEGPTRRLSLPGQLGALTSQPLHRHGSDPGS
Chain of Phosphatidylinositol 4,5-bisphosphate 3-kinase catalytic subunit gamma isoform (P48736 whole entry, canonical isoform): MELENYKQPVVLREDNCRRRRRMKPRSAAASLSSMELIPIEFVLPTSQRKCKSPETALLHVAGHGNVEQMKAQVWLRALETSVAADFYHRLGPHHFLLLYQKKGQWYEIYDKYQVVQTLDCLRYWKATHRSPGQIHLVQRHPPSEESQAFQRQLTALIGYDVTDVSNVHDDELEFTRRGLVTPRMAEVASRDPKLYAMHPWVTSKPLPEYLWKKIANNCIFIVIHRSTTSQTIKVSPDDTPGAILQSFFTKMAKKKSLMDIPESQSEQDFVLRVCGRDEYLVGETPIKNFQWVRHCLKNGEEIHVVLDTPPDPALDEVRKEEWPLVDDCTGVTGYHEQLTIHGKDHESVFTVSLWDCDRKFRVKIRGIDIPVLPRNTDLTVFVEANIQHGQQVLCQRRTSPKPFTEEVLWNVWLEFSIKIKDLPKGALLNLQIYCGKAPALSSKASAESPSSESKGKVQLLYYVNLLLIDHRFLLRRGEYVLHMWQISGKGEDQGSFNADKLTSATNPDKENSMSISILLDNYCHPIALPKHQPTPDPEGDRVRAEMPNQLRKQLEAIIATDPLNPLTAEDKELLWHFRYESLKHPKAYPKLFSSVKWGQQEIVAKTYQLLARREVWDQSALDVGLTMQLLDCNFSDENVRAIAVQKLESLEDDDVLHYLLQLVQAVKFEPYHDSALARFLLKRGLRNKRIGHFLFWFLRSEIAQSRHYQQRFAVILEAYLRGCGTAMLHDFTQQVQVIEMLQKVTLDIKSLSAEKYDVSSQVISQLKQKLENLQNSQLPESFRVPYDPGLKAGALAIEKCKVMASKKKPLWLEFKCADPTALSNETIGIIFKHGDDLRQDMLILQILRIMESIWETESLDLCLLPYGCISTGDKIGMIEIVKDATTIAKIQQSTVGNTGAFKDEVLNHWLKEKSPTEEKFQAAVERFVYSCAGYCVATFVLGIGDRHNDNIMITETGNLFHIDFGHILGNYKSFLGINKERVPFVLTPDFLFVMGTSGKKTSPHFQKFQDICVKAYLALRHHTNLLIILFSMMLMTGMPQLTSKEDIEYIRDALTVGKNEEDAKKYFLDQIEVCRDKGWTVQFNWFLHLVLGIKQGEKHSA
Chain of Histone deacetylase 4 (P56524 whole entry, canonical isoform): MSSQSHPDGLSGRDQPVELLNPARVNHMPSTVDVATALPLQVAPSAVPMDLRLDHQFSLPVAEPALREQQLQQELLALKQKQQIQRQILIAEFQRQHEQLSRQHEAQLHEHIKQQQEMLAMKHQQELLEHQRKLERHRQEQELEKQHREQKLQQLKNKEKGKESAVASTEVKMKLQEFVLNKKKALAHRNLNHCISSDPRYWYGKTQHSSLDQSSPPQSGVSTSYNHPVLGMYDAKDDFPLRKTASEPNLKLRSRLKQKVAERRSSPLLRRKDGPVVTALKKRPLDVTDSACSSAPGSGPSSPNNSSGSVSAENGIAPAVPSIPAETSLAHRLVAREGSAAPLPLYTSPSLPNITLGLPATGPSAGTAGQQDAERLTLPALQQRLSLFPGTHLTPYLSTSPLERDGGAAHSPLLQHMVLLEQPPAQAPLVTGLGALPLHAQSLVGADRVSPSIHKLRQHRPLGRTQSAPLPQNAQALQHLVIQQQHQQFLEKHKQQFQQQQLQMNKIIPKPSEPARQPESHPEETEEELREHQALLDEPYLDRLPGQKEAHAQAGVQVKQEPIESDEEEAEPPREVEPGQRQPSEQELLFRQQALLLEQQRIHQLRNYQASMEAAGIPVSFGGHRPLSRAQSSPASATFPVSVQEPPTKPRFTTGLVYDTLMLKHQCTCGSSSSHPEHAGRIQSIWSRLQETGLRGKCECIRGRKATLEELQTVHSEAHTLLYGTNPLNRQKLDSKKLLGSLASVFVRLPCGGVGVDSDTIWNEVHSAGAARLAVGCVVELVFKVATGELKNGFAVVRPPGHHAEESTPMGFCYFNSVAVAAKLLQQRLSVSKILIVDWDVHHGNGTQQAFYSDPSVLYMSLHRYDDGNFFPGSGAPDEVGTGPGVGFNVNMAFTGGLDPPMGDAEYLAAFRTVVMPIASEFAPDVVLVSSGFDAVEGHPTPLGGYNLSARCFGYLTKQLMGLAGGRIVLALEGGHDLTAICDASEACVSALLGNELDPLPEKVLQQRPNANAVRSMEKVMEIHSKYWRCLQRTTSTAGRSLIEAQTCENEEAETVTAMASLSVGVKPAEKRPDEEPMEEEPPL
Chain of Histone deacetylase 11 (Q96DB2 whole entry): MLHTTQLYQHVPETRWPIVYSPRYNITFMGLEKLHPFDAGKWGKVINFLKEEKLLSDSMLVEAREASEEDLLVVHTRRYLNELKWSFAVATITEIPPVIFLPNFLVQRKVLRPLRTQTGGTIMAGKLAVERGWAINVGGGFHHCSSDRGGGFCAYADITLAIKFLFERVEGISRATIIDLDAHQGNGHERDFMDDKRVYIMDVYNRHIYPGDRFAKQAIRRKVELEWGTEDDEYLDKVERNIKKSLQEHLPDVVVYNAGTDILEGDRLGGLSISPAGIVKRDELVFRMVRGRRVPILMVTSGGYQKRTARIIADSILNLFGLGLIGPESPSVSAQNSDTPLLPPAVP

| SMILES | pIC50 [1] | IC90 [1] | pIC50 [2] | Activity [3] | pIC50 [4] | pIC50 [5] | pIC50 [6] | Drug metabolism [7] | pIC50 [8] | Activity [9] | Activity [10] | pIC50 [11] | AUC(0-t) [12] | MTD [13] | Tmax [14] | pIC50 [15] | pIC50 [18] | pIC50 [19] | clearance [20] | Activity [21] | further results |
| --- | --- | --- | --- | --- | --- | --- | --- | --- | --- | --- | --- | --- | --- | --- | --- | --- | --- | --- | --- | --- | --- |
| COc1ccc(-c2cc(OCCN(C)c3ncc(C(=O)NO)cn3)c3ncnc(C)c3c2)cn1 | 8.15 | 2800 nM | 6.01 | Non-Toxic | 7.18 | 6.62 | 6.47 | Metabolite_Detected | 8.40 | Dose-dependent effect | 5.89% | 5.92 | 23.1 ng·h/mL | > 2000 mg/kg | 1.8 h | 7.23 | 5.96 | < 4.52 | 352 mL/min/kg | Dose-dependent effect | AUC [16]: 51.4 ng·h/mL; F [17]: 1.7%; pIC50 [22]: 6.33; Activity [23]: Non-Toxic; pIC50 [24]: < 6.00; Activity [25]: 24.4%; pIC50 [26]: 5.80; Activity [27]: 43.8%; Activity [28]: 70.2% |
| COc1ncc(-c2cc(OCCCCCCC(=O)NO)c3ncnc(C)c3c2)cc1F | 6.82 | 48000 nM | < 6.00 | Non-Toxic | 6.27 | 5.60 | 5.49 | Metabolite_Detected | 6.52 | Dose-dependent effect | 5.48% | 5.17 | 230 ng·h/mL | > 2000 mg/kg | 0.3 h | 6.49 | 5.70 | < 4.52 | 90 mL/min/kg | Dose-dependent effect | AUC(0-inf) ([16]; ICR): 274 ng·h/mL; bioavailability ([17]; ICR): 4.2%; pIC50 [22]: 7.17; Activity [23]: Non-Toxic; pIC50 [24]: < 6.00; Activity [25]: 10.3%; pIC50 [26]: 5.28; Activity [27]: 67.9%; Activity [28]: 80.8% |

Reference: ChEMBL document CHEMBL4311940, “Design, Synthesis, and Biological Evaluation of 4-Methyl Quinazoline Derivatives as Anticancer Agents Simultaneously Targeting Phosphoinositide 3-Kinases and Histone Deacetylases” (J Med Chem, 2019)
